From ChEMBL document CHEMBL1122207, “Antitumor agents. 2. Bisguanylhydrazones of anthracene-9,10-dicarboxaldehydes” (1982)

Key:
Format in all cases: functional
Mus musculus [1] = experiment: Percent increase in median life span of BDF1 mice with B-16 melanoma at dose 12.5 mg/kg administered intraperitoneally; conditions: BDF1, B16, ip, route intraperitoneal
Procedure, shortened: (§1)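 BDF1 mice were implanted ip with a homogenate from 0.05 g of B-16 melanoma. Ip dosing ran on days 1-9, starting 24 h after implant, in dose-response studies following NCI protocols. The read-out was percent increase in life span (ILS). T/C ≥125% was taken as significant.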

Mus musculus [2] = species on record: Mus musculus; experiment: Anticancer activity measured as the number of survivors of the total treated mice with P-388 leukemia at 30 days.
Procedure, shortened: (§2)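 BDF1 or CDF1 mice given 10^6 ascitic P-388 leukemia cells ip, then treated ip on days 1, 5 and 9. Cures are survivors over total treated at 30 days.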

Mus musculus [3] = experiment: Percent increase in median life span of BDF1 mice with P-388 leukemia at dose 50 mg/kg administered intraperitoneally; conditions: BDF1, P388, ip, route intraperitoneal
Mus musculus [4] = species on record: Mus musculus; experiment: Number of survivors of the total treated mice with B-16 melanoma, at 60 days.
Procedure, shortened: (§3)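 BDF1 mice were implanted ip with a homogenate from 0.05 g of B-16 melanoma and dosed ip on days 1-9. Cures are survivors over total at 60 days.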

Mus musculus [5] = experiment: Percent increase in median life span of BDF1 mice with B-16 melanoma at dose 50 mg/kg administered intraperitoneally; conditions: BDF1, B16, ip, route intraperitoneal; procedure, shortened: as §1
Mus musculus [6] = experiment: Percent increase in median life span of BDF1 mice with P-388 leukemia at dose 25 mg/kg administered intraperitoneally; conditions: BDF1, P388, ip, route intraperitoneal
Mus musculus [7] = experiment: Percent increase in median life span of BDF1 mice with B-16 melanoma at dose 12 mg/kg administered intraperitoneally; conditions: BDF1, B16, ip, route intraperitoneal; procedure, shortened: as §1
Mus musculus [8] = experiment: Percent increase in median life span of BDF1 mice with P-388 leukemia at dose 12.5 mg/kg administered intraperitoneally; conditions: BDF1, P388, ip, route intraperitoneal
Mus musculus [9] = experiment: Percent increase in median life span of BDF1 mice with P-388 leukemia at dose 200 mg/kg administered intraperitoneally; conditions: BDF1, P388, ip, route intraperitoneal
Mus musculus [10] = experiment: Percent increase in median life span of BDF1 mice with B-16 melanoma at dose 25 mg/kg administered intraperitoneally; conditions: BDF1, B16, ip, route intraperitoneal; procedure, shortened: as §1
Mus musculus [11] = species on record: Mus musculus; experiment: Cures is the number of survivors of the total treated mice (6) with P-388 leukemia, at 30 days.; procedure, shortened: as §2
Mus musculus [12] = species on record: Mus musculus; experiment: Cures is the number of survivors of the total treated mice (12) with P-388 leukemia, at 30 days.; procedure, shortened: as §2
Mus musculus [13] = experiment: Percent increase in median life span of BDF1 mice with B-16 melanoma administered intraperitoneally; procedure, shortened: as §1
Mus musculus [14] = experiment: Percent increase in median life span of BDF1 mice with P-388 leukemia administered intraperitoneally
Mus musculus [15] = species on record: Mus musculus; experiment: Cures is the number of survivors of the total treated mice (10) with B-16 melanoma, at 60 days.; procedure, shortened: as §3
Mus musculus [16] = experiment: Percent increase in median life span of BDF1 mice with B-16 melanoma at dose 3.1 mg/kg administered intraperitoneally; conditions: BDF1, B16, ip, route intraperitoneal; procedure, shortened: as §1
Mus musculus [17] = experiment: Percent increase in median life span of BDF1 mice with P-388 leukemia at dose 6.25 mg/kg administered intraperitoneally; conditions: BDF1, P388, ip, route intraperitoneal

SMILES	Cures (Mus musculus [2])	Cures (Mus musculus [4])	ILS at 200 mg/kg (Mus musculus [9])	also measured
COc1ccc(OC)c2c(/C=N/NC3=NCCN3)c3ccccc3c(/C=N/NC3=NCCN3)c12.Cl.Cl	0	0		ILS at 12.5 mg/kg (Mus musculus [1]): 64%; ILS at 50 mg/kg (Mus musculus [3]): 50%
CC1(C)CCC(C)(C)NC(N/N=C/c2c3ccccc3c(/C=N/NC3=NC(C)(C)CCC(C)(C)N3)c3ccccc23)=N1.Cl.Cl	0			ILS at 50 mg/kg (Mus musculus [3]): 0%
CCCCC1(CCCC)CN=C(N/N=C/c2c3ccccc3c(/C=N/NC3=NCC(CCCC)(CCCC)CN3)c3ccccc23)NC1.Cl.Cl		0		ILS at 50 mg/kg (Mus musculus [5]): 0%
C(=N\NC1=NCCCCC1)/c1c2ccccc2c(/C=N/NC2=NCCCCC2)c2ccccc12.Cl.Cl	0	0		ILS at 25 mg/kg (Mus musculus [6]): 95%; ILS at 12 mg/kg (Mus musculus [7]): 35%
C(=N\NC1=NCCN1)/C1c2ccccc2C(/C=N/NC2=NCCN2)c2ccccc21.Cl.Cl (centres undefined)		0		ILS at 12.5 mg/kg (Mus musculus [1]): 100%; ILS at 12.5 mg/kg (Mus musculus [8]): 72%
CCCCCCCCCCCCCCCC/N=C(\N)N/N=C/c1c2ccccc2c(/C=N/N/C(N)=N/CCCCCCCCCCCCCCCC)c2ccccc12.Cl.Cl	0	0	0%	ILS at 50 mg/kg (Mus musculus [5]): 0%
CN1CCN(/N=C/c2c3ccccc3c(/C=N/N3CCN(C)CC3)c3ccccc23)CC1.Cl.Cl	0		0%	
Cc1cc2c(cc1C)C(/C=N/NC1=NCCN1)c1ccccc1C2/C=N/NC1=NCCN1 (centres undefined)				ILS at 50 mg/kg (Mus musculus [3]): 73%
Cl.Cl.N=C(NCc1cccs1)N/N=C/c1c2ccccc2c(/C=N/NC(=N)NCc2cccs2)c2ccccc12	0	0		ILS at 50 mg/kg (Mus musculus [3]): 90%; ILS at 12 mg/kg (Mus musculus [7]): 75%
Cl.Cl.Cl.Cl.N=C(NCc1ccccn1)N/N=C/c1c2ccccc2c(/C=N/NC(=N)NCc2ccccn2)c2ccccc12	0	0		ILS at 25 mg/kg (Mus musculus [10]): 74%; ILS at 50 mg/kg (Mus musculus [3]): 95%
Cl.Cl.Cl.Cl.N=C(NCc1cccnc1)N/N=C/c1c2ccccc2c(/C=N/NC(=N)NCc2cccnc2)c2ccccc12		0		ILS at 25 mg/kg (Mus musculus [10]): 77%; ILS at 25 mg/kg (Mus musculus [6]): 114%; Cures (Mus musculus [11]): 1
Cl.Cl.Cl.Cl.N=C(NCc1ccncc1)N/N=C/c1c2ccccc2c(/C=N/NC(=N)NCc2ccncc2)c2ccccc12	0	0		ILS at 25 mg/kg (Mus musculus [10]): 78%; ILS at 12.5 mg/kg (Mus musculus [8]): 90%
C(=C\c1c2ccccc2c(/C=C/C=N/NC2=NCCN2)c2ccccc12)/C=N/NC1=NCCN1.Cl.Cl	0	0	36%	ILS at 25 mg/kg (Mus musculus [10]): 46%
CC1(/C=N/NC2=NCCN2)c2ccccc2C(C)(/C=N/NC2=NCCN2)c2ccccc21 (centres undefined)			0%	ILS at 50 mg/kg (Mus musculus [5]): 0%
C(=N\NC1=NCCCN1)/c1c2ccccc2c(/C=N/NC2=NCCCN2)c2ccccc12.Cl.Cl		0		ILS at 12.5 mg/kg (Mus musculus [8]): 82%; Cures (Mus musculus [12]): 1; ILS at 12 mg/kg (Mus musculus [7]): 106%
CC(C)(C)c1ccc2c(/C=N/NC3=NCCN3)c3ccccc3c(/C=N/NC3=NCCN3)c2c1.Cl.Cl	0	0		ILS (Mus musculus [13]): 0%; ILS (Mus musculus [14]): 0%
CN(C)CC(=O)N/N=C/c1c2ccccc2c(/C=N/NC(=O)CN(C)C)c2ccccc12.Cl.Cl	0		0%	
Cl.Cl.N/C(=N\N=C\c1c2ccccc2c(/C=N/N/C(N)=N/CCO)c2ccccc12)NCCO	0			ILS at 25 mg/kg (Mus musculus [6]): 90%; Cures (Mus musculus [15]): 1; ILS at 12 mg/kg (Mus musculus [7]): 80%
COc1ccc(OC)c2c1C(/C=N/NC1=NCCN1)c1ccccc1C2/C=N/NC1=NCCN1 (centres undefined)			0%	
C(/CCc1c2ccccc2c(CC/C=N/NC2=NCCN2)c2ccccc12)=N\NC1=NCCN1.Cl.Cl	0	0		ILS at 50 mg/kg (Mus musculus [5]): 0%; ILS at 50 mg/kg (Mus musculus [3]): 30%
Cl.Cl.Fc1ccc2c(/C=N/NC3=NCCN3)c3ccccc3c(/C=N/NC3=NCCN3)c2c1				ILS at 3.1 mg/kg (Mus musculus [16]): 183%; Cures (Mus musculus [12]): 3; ILS at 6.25 mg/kg (Mus musculus [17]): 123%; Cures (Mus musculus [15]): 4
Cl.Cl.S=C(NCCN1CCOCC1)N/N=C/c1c2ccccc2c(/C=N/NC(=S)NCCN2CCOCC2)c2ccccc12	0			Cures (Mus musculus [15]): 1; ILS at 50 mg/kg (Mus musculus [3]): 80%; ILS at 12 mg/kg (Mus musculus [7]): 103%
Cl.Cl.S=C(NCCN1CCCCC1)N/N=C/c1c2ccccc2c(/C=N/NC(=S)NCCN2CCCCC2)c2ccccc12	0			ILS (Mus musculus [13]): 0%; ILS at 50 mg/kg (Mus musculus [3]): 58%
CC(C)CN(CC/N=C(\S)N/N=C/c1c2ccccc2c(/C=N/N/C(S)=N/CCN(CC(C)C)CC(C)C)c2ccccc12)CC(C)C.Cl.Cl	0			ILS at 25 mg/kg (Mus musculus [6]): 33%
CCN(CC)CC/N=C(\S)N/N=C/c1c2ccccc2c(/C=N/N/C(S)=N/CCN(CC)CC)c2ccccc12.Cl.Cl	0			ILS at 6.25 mg/kg (Mus musculus [17]): 95%

SMILES	Cures (Mus musculus [2])	Cures (Mus musculus [4])	ILS at 200 mg/kg (Mus musculus [9])	also measured
CN(C)CCCCCCC/N=C(\S)N/N=C/c1c2ccccc2c(/C=N/N/C(S)=N/CCCCCCCN(C)C)c2ccccc12.Cl	0			ILS (Mus musculus [13]): 0%; ILS at 6.25 mg/kg (Mus musculus [17]): 39%
C(=N\Nc1nc2ccccc2s1)/c1c2ccccc2c(/C=N/Nc2nc3ccccc3s2)c2ccccc12	0		0%	
COCC/N=C(\S)N/N=C/c1c2ccccc2c(/C=N/N/C(S)=N/CCOC)c2ccccc12				ILS (Mus musculus [14]): 0%
CN1CCN(C)C1=N/N=C/c1c2ccccc2c(/C=N/N=C2N(C)CCN2C)c2ccccc12	0		0%	
C(=N\Nc1ccccn1)/c1c2ccccc2c(/C=N/Nc2ccccn2)c2ccccc12	0		0%	
N=C(NCc1ccccc1)N/N=C/c1c2ccccc2c(/C=N/NC(=N)NCc2ccccc2)c2ccccc12	0	0		ILS at 25 mg/kg (Mus musculus [6]): 68%; ILS at 12 mg/kg (Mus musculus [7]): 47%
NC(=O)N/N=C/c1c2ccccc2c(/C=N/NC(N)=O)c2ccccc12	0		0%	
N=C(N/N=C/c1c2ccccc2c(/C=N/NC(=N)NC2CCCCC2)c2ccccc12)NC1CCCCC1	0	0		ILS at 50 mg/kg (Mus musculus [3]): 73%; ILS at 12 mg/kg (Mus musculus [7]): 80%
O=C(N/N=C/c1c2ccccc2c(/C=N/NC(=O)c2cccnc2)c2ccccc12)c1cccnc1	0		0%	
C(=N\NC1=NCCCCN1)/c1c2ccccc2c(/C=N/NC2=NCCCCN2)c2ccccc12	0			ILS at 12.5 mg/kg (Mus musculus [8]): 90%; Cures (Mus musculus [15]): 1; ILS at 12 mg/kg (Mus musculus [7]): 173%
CSC(=N)N/N=C/c1c2ccccc2c(/C=N/N=C(/N)SC)c2ccccc12	0		0%	
CN(C)c1ccc(N/C(S)=N/N=C/c2c3ccccc3c(/C=N/N=C(/S)Nc3ccc(N(C)C)cc3)c3ccccc23)cc1				ILS (Mus musculus [14]): 0%
CCCO.Clc1cccc2c1C(/C=N/NC1=NCCN1)c1cccc(Cl)c1C2/C=N/NC1=NCCN1 (centres undefined)			0%	ILS at 50 mg/kg (Mus musculus [5]): 0%
Cc1ccc2c(/C=N/NC3=NCCN3)c3ccccc3c(/C=N/NC3=NCCN3)c2c1Cl.Cl.Cl	0			ILS at 12.5 mg/kg (Mus musculus [1]): 220%; ILS at 12.5 mg/kg (Mus musculus [8]): 130%; Cures (Mus musculus [15]): 4
Cl.Cl.Clc1cccc2c1C(/C=N/NC1=NCCN1)c1ccccc1C2/C=N/NC1=NCCN1 (centres undefined)				ILS at 50 mg/kg (Mus musculus [5]): 153%; Cures (Mus musculus [15]): 3; ILS at 50 mg/kg (Mus musculus [3]): 100%
Cl.Cl.Clc1ccc2c(c1)C(/C=N/NC1=NCCN1)c1ccccc1C2/C=N/NC1=NCCN1 (centres undefined)				ILS at 12.5 mg/kg (Mus musculus [1]): 230%; Cures (Mus musculus [15]): 5; ILS at 50 mg/kg (Mus musculus [3]): 100%
CN(C)CC/N=C/c1c2ccccc2c(/C=N/CCN(C)C)c2ccccc12	0		0%	
N/N=C(\S)N/N=C/c1c2ccccc2c(/C=N/N/C(S)=N/N)c2ccccc12	0		0%	
CN(C)/N=C/c1c2ccccc2c(/C=N/N(C)C)c2ccccc12	0		0%	
Cc1ccc(S(=O)(=O)N/N=C/c2c3ccccc3c(/C=N/NS(=O)(=O)c3ccc(C)cc3)c3ccccc23)cc1	0		0%	
CN/N=C/c1c2ccccc2c(/C=N/NC)c2ccccc12	0		0%	
C(=N\NC1=NCc2ccccc2CN1)/c1c2ccccc2c(/C=N/NC2=NCc3ccccc3CN2)c2ccccc12	0		30%	
CC(C)/N=C(/N/N=C/c1c2ccccc2c(/C=N/N=C(NC(C)C)NC(C)C)c2ccccc12)NC(C)C	0	0		ILS (Mus musculus [13]): 0%; ILS at 50 mg/kg (Mus musculus [3]): 50%
N=C(N/N=C/c1c2ccccc2c(/C=N/NC(=N)NC2CCc3ccccc32)c2ccccc12)NC1CCc2ccccc21 (centres undefined)	0	0	80%	ILS at 25 mg/kg (Mus musculus [10]): 62%
